Source: publication PMC6767012 (Clinical Pharmacology in Drug Development, 2018)
Like-named read-outs stand apart in the source and are kept apart here.

Tests used:
[1] = Food effect study: safety and tolerability; assay type: in vivo, human; details: for Incidence of treatment-emergent adverse events (TEAEs): single oral 180 mg, healthy subjects
Outline: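 Phase 1, single-centre, randomised, open-label, 2-period, 2-sequence crossover in healthy nonsmoking adults aged 18–55, BMI 18–30 kg/m2, at least 50 kg. Single morning oral dose (2 × 90-mg tablets) with about 240 mL water, after an overnight fast of at least 10 h, or with a standardised high-fat meal 30 ± 5 min before dosing. Washout at least 16 days. Adverse events were tracked until 7 days after the last dose, alongside vital signs, haematology, chemistry, urinalysis, physical exams and 12-lead ECG.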

[2] = assay type: in vivo, human; details: single oral 180 mg; for Effect of high-fat meal on total exposure (AUC): fed vs fasted; for Reduction of Cmax under fed versus fasted conditions: high-fat meal; for half-life: t1/2 (terminal elimination half-life)
[3] = tested on: ALK resistance mutations; details: nonclinical studies; cited from earlier work
[4] = tested on: CYP2C8 and CYP3A4; details: human liver microsomes and hepatocytes; cited from earlier work
[5] = tested on: ALK+ NSCLC; details: 180 mg orally once daily with 7-day lead-in at 90 mg; crizotinib-refractory ALK+ NSCLC; cited from earlier work
[6] = single oral 180-mg dose, healthy subjects; cited from earlier work
[7] = cited from earlier work
[8] = healthy subjects; cited from earlier work
[9] = patients with advanced ALK+ NSCLC; cited from earlier work
[10] = cited from earlier work; remark: listed apart in the source

Question: What does the source list for `COc1cc(N2CCC(N3CCN(C)CC3)CC2)ccc1Nc1ncc(Cl)c(Nc2ccccc2P(C)(C)=O)n1` [Brigatinib]?
Answer: Subjects with cough ([1]; fasted): 24%; Subjects with headache ([1]; fasted): 14%; Subjects with nausea ([1]; fasted): 14%; Subjects with somnolence ([1]; fasted): 14%; Abnormalities in laboratory findings, vital signs, ECGs, or physical examination ([1]; fasted and fed): no clinically significant abnormalities; Deaths or serious TEAEs ([1]; fasted and fed): No deaths or serious TEAEs; Intensity of TEAEs ([1]; fasted and fed): mild; Incidence of treatment-emergent adverse events (TEAEs) ([1]; fasted): 48%; Subjects with headache ([1]; fed): 4%; Subjects with nausea ([1]; fed): 4%; Subjects with somnolence ([1]; fed): 4%; Incidence of treatment-emergent adverse events (TEAEs) ([1]; fed (high-fat meal)): 46%; Effect of high-fat meal on total exposure (AUC) [2]: no effect; Effect of high-fat meal on total exposure (AUC) ([2]; listed as brigatinib): similar; Reduction of Cmax under fed versus fasted conditions [2]: 13%; Reduction of Cmax under fed versus fasted conditions ([2]; listed as brigatinib): approximately 13%; Cmax ([2]; human, plasma, po, 180 mg, Geometric mean (% CV), fasted, N = 21): 701 ng/mL; Cmax ([2]; human, plasma, po, 180 mg, Geometric mean (% CV), fed (high-fat meal), N = 24): 605 ng/mL; Cmax ([2]; human, plasma, po, 180 mg, Mean (SD), fed (high-fat meal), healthy subjects, N = 24): 622 ng/mL; Tmax ([2]; human, plasma, po, 180 mg, Tmax, Median (minimum-maximum), fed (high-fat meal), N = 24): 5 h; half-life ([2]; human, plasma, po, 180 mg, Mean (SD), fasted, N = 21): 31 h; half-life ([2]; human, plasma, po, 180 mg, Mean (SD), fed (high-fat meal), N = 24): 31.1 h; Activity against all ALK resistance mutations tested [3]: potent activity; Metabolizing enzymes [4]: cytochrome P450 (CYP)2C8 and CYP3A4; Confirmed objective response rate [5]: 56%; Median progression-free survival [5]: 16.7 months; Administered dose excreted in the feces [6]: 65%; Administered dose excreted in the urine [6]: 25%; Steady-state systemic exposure versus dose ([7]; 60 mg to 240 mg once daily): dose proportional; Geometric mean apparent oral clearance at steady-state ([7]; 180 mg orally once daily): 10.6 L/h; Mean plasma elimination half-life ([7]; 180 mg orally once daily): 25 h

Question: Which “Decrease of exposure (both Cmax and AUC) following a high-fat meal” value [8] does the source give for `C[C@@H](Oc1cc(-c2cnn(C3CCNCC3)c2)cnc1N)c1c(Cl)ccc(F)c1Cl` [Crizotinib] here?
Answer: The value was 14%.

Question: Which “Cmax and AUC0–24 of 450 mg taken with food versus 750 mg fasted” value [9] does the source give for `Cc1cc(Nc2ncc(Cl)c(Nc3ccccc3S(=O)(=O)C(C)C)n2)c(OC(C)C)cc1C1CCNCC1` [ceritinib] here?
Answer: Its value is “comparable”.

Question: And the “Incidence of gastrointestinal toxicities, 450 mg with food versus 750 mg fasted” value [9]?
Answer: Its value is “lower incidence”.

Question: What about the “Effect of food on exposure” value [10] of the same compound?
Answer: The value was “increases exposure”.
